Positions of bridges follow the written chain, without caps; N, C: chain ends. Residues, ends and D or L forms follow the SMILES beside them. No end group written: not given here.
B1: N36 peptide derived from HIV-1 JR-FL gp41 (peptide)
chain: SGIVQQQNNLLRAIEAQQRMLQLTVWGIKQLQARVL
B2: fejerlectin (peptide)
peptide: RLCYMVLPCP
modifications: disulfide 3-9 (inferred)

Experiments:
[1] = test system: gp41 6-HB (N36 and C34 peptides); assay: ELISA for inhibiting gp41 6-HB formation; assay type: biochemical, HIV-1; conditions: read-out: IC50, gp41 6-HB formation; 2 μM N36, 2 μM C34, 37 °C, ELISA 450 nm; mean ± SD, n = 3
In short: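 2 μM N36 was preincubated with the test compound (5–50 μM) at 37 °C for 30 min, then with 2 μM C34 at 37 °C for another 30 min. The mixture went onto plates coated with 2 μg/mL rabbit anti-6-HB IgG. Detection used 1 μg/mL NC-1 mAb, biotin-anti-mouse IgG, streptavidin-HRP and TMB, stopped with 1 M H2SO4, read at A450. Mean ± SD, n = 3.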

[2] = test system: HIV-1SF162, HIV-1NL4-3, and HIV-1_81A and NL4-3; assay: time-of-addition assay, results in words for the viruses together; assay type: cell-based; conditions: AZT 45 nM, maraviroc 24 nM, AMD3100 50 nM
In short: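 TZM-bl cells (5 × 10^5/mL) were infected with HIV-1NL4-3, HIV-1SF162 or HIV-1 81A/NL4-3 at 100 TCID50 at 37 °C. Test compound (added as 25 μM) or control was introduced at 0, 0.5, 1, 2, 4, 6, 8 or 24 h post-infection. Medium was replaced at 24 h, and supernatant p24 antigen was measured at 48 h. Mean ± SD, n = 3.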

[3] = serum stability, HA activity after incubation in human serum; assay type: in vitro ADME; conditions: 3 h; method: human serum at 37 °C, read-out HA titer
In short: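 Test compound was held in human serum at 37 °C for 0–4 h before HA titration. Mouse erythrocytes were washed in Alsever's solution and used as a 2% (v/v) suspension in PBS pH 7.5. Twofold serial dilutions were made in V-bottom plates, with PBS as negative control. Titer is the reciprocal of the lowest concentration giving HA. Repeated at least three times.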

TZM-bl cells = assay: cytotoxicity in vitro; assay type: cell-based; conditions: MTT, 48 h, 1 to 1000 μM, mean ± SD, n = 3
In short: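 TZM-bl cells, 2 × 10^4/well in DMEM with 10% FBS and 1% penicillin/streptomycin, were cultured 24 h, then exposed to the test compound (1–1000 μM) for 48 h. MTT (0.5 mg/mL) was applied for 4 h, and formazan was dissolved in DMSO and read at 570 nm. CC50 was computed from the dose series. Mean ± SD, n = 3.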

HIV-1SF162 = conditions: 1SF162, 48 h
HIV-1NL4-3 = conditions: 1NL4-3, 48 h
HIV-1_81A and NL4-3 = conditions: 1 81A and NL4-3, 48 h
[4] = test system: HIV-1JR-FL pseudotyped virus; conditions: 72 h
[5] = test system: HIV-1HXB2 pseudotyped virus; conditions: 72 h
gp41 = conditions: cited from earlier work
HIV-1 = conditions: cited from earlier work
fejerlectin = target: B2; assay: SPR
[6] = target: B1; assay: ELISA

Molecule: COc1ccc(S(=O)(=O)O)cc1N=Nc1c(S(=O)(=O)O)cc2cc(Nc3nc(Nc4ccccc4)nc(Nc4cc(C)c(N=Nc5cc(S(=O)(=O)O)cc6cc(S(=O)(=O)O)cc(O)c56)cc4OC)n3)ccc2c1O [ADS-J1]
- IC50 [1]: 1530 ± 480 nM

Molecule: c1cc(CN2CCCNCCNCCCNCC2)ccc1CN1CCCNCCNCCCNCC1 [AMD3100]
- anti-HIV activity when added 8 h after infection [2]: significantly decreased 8 h after infection

Molecule: Cc1cn([C@H]2C[C@H](N=[N+]=[N-])[C@@H](CO)O2)c(=O)[nH]c1=O [AZT, zidovudine]
- anti-HIV activity when added 8 h after infection [2]: still had high antiviral activity when added 8 h after infection

Molecule: CSCC[C@@H]1NC(=O)[C@H](Cc2ccc(O)cc2)NC(=O)[C@@H](NC(=O)[C@H](CC(C)C)NC(=O)[C@@H](N)CCCNC(=N)N)CSSC[C@@H](C(=O)N2CCC[C@H]2C(=O)O)NC(=O)[C@@H]2CCCN2C(=O)[C@H](CC(C)C)NC(=O)[C@H](C(C)C)NC1=O [fejerlectin, RLCYMVLPCP] (H-RLCYMVLPCP-OH; disulfide 3-9)
- stability of HA activity in human plasma [3]: stable for 3 h in human plasma
- CC50 (TZM-bl cells): 182490 ± 9350 nM
- IC50 (HIV-1SF162): 2170 ± 1030 nM
- IC50 (HIV-1NL4-3): 1430 ± 340 nM
- IC50 (HIV-1_81A and NL4-3): 2800 ± 370 nM
- EC50 [4]: 4200 ± 960 nM
- EC50 [5]: 9630 ± 2300 nM

Molecule: O=C(CCc1ccc(O)cc1)c1c(O)cc(O[C@@H]2O[C@H](CO)[C@@H](O)[C@H](O)[C@H]2O)cc1O [trilobatin]
- HIV-1 entry/fusion inhibition via gp41 NHR (gp41): inhibited HIV-1 entry/fusion by binding the gp41 NHR region and blocking the formation of fusion-active 6-HB

Molecule: caerin 1.1
- suppression of HIV proliferation (HIV-1): suppress HIV proliferation by direct inactivation

Molecule: maraviroc
- anti-HIV activity when added 8 h after infection [2]: significantly decreased 8 h after infection

Molecule: retrocyclin-1
- protection of cells from HIV-1 infection (HIV-1): protect cells from HIV-1 infection by binding with high affinity to gp120, CD4, and galactosylceramide

Molecule: sifuvirtide
- anti-HIV-1 activity by inhibiting 6-HB formation (gp41): potent anti-HIV-1 activity by inhibiting 6-HB formation

Molecule: B1
- Kd (fejerlectin): 466000 nM

Molecule: B2
- IC50 [6]: 2610 nM

From publication PMC7948434 (ACS Omega, 2021)
